Here are results for 14 compounds from ChEMBL document CHEMBL3102805, “Truncated Orexin Peptides: Structure-Activity Relationship Studies” (ACS Med Chem Lett, 2013).

The structures appear in SMILES notation. Calls of active or inactive are those of the source. The calls are words filed in the database; no cut-off is given here. Where a SMILES comes first, the peptide text is derived from it. Where only a bound is given, the exact number is not on record here.

Experiment [1] addresses T1, Orexin/Hypocretin receptor type 1 (Homo sapiens) (UniProt O43613).
T1 sequence (whole entry): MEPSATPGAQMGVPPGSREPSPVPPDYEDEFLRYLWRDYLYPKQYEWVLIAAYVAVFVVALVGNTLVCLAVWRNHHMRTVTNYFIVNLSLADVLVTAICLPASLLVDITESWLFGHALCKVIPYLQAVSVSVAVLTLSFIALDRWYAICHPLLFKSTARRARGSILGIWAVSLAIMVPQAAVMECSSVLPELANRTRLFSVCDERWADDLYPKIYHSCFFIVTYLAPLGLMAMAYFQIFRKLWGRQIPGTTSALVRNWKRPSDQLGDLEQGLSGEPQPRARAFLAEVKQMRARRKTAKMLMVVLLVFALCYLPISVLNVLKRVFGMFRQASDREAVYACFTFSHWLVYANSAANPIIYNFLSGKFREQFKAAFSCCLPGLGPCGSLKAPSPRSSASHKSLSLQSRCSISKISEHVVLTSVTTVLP
In words: Agonist activity at human OX1 receptor overexpressed in CHO-RD-HGA16 cells assessed as calcium mobilization at 10 uM after 15 mins by fluorescence assay relative to control. Format: functional, cell-based. On the technique in general: A change in cytosolic calcium serves as a functional read-out for many receptors and channels.

Experiment [2] addresses T2, Orexin receptor type 2 (Homo sapiens) (UniProt O43614).
T2 sequence (whole entry): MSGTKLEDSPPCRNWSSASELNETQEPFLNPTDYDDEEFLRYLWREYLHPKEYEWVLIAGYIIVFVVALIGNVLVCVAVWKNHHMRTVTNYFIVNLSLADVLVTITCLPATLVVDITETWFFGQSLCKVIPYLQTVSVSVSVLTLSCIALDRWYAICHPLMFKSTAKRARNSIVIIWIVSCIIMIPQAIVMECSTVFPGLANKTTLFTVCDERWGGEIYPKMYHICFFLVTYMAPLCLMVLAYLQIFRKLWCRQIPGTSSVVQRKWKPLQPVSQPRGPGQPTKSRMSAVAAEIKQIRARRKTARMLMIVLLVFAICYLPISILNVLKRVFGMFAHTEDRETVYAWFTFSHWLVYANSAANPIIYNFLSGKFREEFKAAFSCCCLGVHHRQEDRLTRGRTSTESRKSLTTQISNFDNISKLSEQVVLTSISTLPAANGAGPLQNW
In words: Agonist activity at human OX2 receptor overexpressed in CHO-RD-HGA16 cells assessed as calcium mobilization at 10 uM after 15 mins by fluorescence assay relative to control. Format: functional, cell-based.

Another experiment deals with T3, Orexin receptor type 2 (Homo sapiens, UniProt O43614).
T3 sequence (O43614 whole entry): T2 sequence (whole entry)
Description: Agonist activity at human OX2 receptor overexpressed in CHO-RD-HGA16 cells assessed as calcium mobilization after 15 mins by fluorescence assay. Format: functional, cell-based.

A further experiment is filed under the species Homo sapiens. Description: Selectivity ratio of EC50 for human OX2 receptor to EC50 for human OX1 receptor.
The target in experiment [3] is T4, Orexin/Hypocretin receptor type 1 (Homo sapiens, UniProt O43613).
T4 sequence (O43613 whole entry): T1 sequence (whole entry)
In words: Agonist activity at human OX1 receptor overexpressed in CHO-RD-HGA16 cells assessed as calcium mobilization after 15 mins by fluorescence assay. Format: functional, cell-based. An outline of the steps: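 EC50 from 8-point half-log concentration-response curves. Values are means of at least three independent experiments in duplicate, with SEM, or means of two independent duplicate experiments.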

On to `CC(C)C[C@H](NC(=O)[C@@H](NC(=O)[C@H](CC(C)C)NC(=O)[C@H](C)NC(=O)CNC(=O)[C@H](C)NC(=O)[C@H](C)NC(=O)[C@H](Cc1cnc[nH]1)NC(=O)[C@H](CC(N)=O)NC(=O)CNC(=O)[C@H](C)NC(=O)CNC(=O)[C@H](Cc1cnc[nH]1)NC(=O)[C@H](CC(C)C)NC(=O)[C@H](CC(C)C)NC(=O)[C@H](CCC(=O)O)NC(=O)[C@@H](N)Cc1ccc(O)cc1)[C@@H](C)O)C(N)=O` (H-YELLHGAGNHAAGALTL-NH2), for which the outcome in experiment [1] and in experiment [2] was inactive.

As for `CC[C@H](C)[C@H](NC(=O)CNC(=O)[C@@H](C)NC(=O)[C@H](C)NC(=O)[C@H](Cc1cnc[nH]1)NC(=O)[C@H](CC(N)=O)NC(=O)CNC(=O)[C@H](C)NC(=O)CNC(=O)[C@H](Cc1cnc[nH]1)NC(=O)[C@H](CC(C)C)NC(=O)[C@H](CC(C)C)NC(=O)[C@H](CCC(=O)O)NC(=O)[C@@H](N)Cc1ccc(O)cc1)C(=O)N[C@@H](CC(C)C)C(=O)N[C@H](C(=O)N[C@@H](CC(C)C)C(N)=O)[C@@H](C)O`, the result in experiment [1] was inactive. Also, in experiment [2], the Percent activation at 10 uM was below 50%.

For the compound `CC[C@@H](C)[C@@H](NC(=O)CNC(=O)[C@H](C)NC(=O)[C@H](C)NC(=O)[C@H](Cc1cnc[nH]1)NC(=O)[C@H](CC(N)=O)NC(=O)CNC(=O)[C@H](C)NC(=O)CNC(=O)[C@H](Cc1cnc[nH]1)NC(=O)[C@H](CC(C)C)NC(=O)[C@H](CC(C)C)NC(=O)[C@H](CCC(=O)O)NC(=O)[C@@H](N)Cc1ccc(O)cc1)C(=O)N[C@@H](CC(C)C)C(=O)N[C@H](C(=O)N[C@@H](CC(C)C)C(N)=O)[C@@H](C)O`, the outcome in experiment [1] and in experiment [2] was inactive.

With `CC[C@H](C)[C@H](NC(=O)CNC(=O)[C@H](C)NC(=O)[C@H](C)NC(=O)[C@H](Cc1cnc[nH]1)NC(=O)[C@H](CC(N)=O)NC(=O)CNC(=O)[C@H](C)NC(=O)CNC(=O)[C@H](Cc1cnc[nH]1)NC(=O)[C@H](CC(C)C)NC(=O)[C@H](CC(C)C)NC(=O)[C@H](CCC(=O)O)NC(=O)[C@@H](N)Cc1ccc(O)cc1)C(=O)N[C@@H](CC(C)C)C(=O)N[C@H](C(=O)N[C@@H](C)C(N)=O)[C@@H](C)O` (H-YELLHGAGNHAAGILTA-NH2), in experiment [1], the Calcium response at 10 uM relative to control was below 50%. Moreover, the outcome in experiment [2] was inactive.

Take `CC[C@H](C)[C@H](NC(=O)CNC(=O)[C@H](C)NC(=O)[C@H](C)NC(=O)[C@H](Cc1cnc[nH]1)NC(=O)[C@H](CC(N)=O)NC(=O)CNC(=O)[C@H](C)NC(=O)CNC(=O)[C@H](Cc1cnc[nH]1)NC(=O)[C@H](CC(C)C)NC(=O)[C@H](CC(C)C)NC(=O)[C@H](CCC(=O)O)NC(=O)[C@@H](N)Cc1ccc(O)cc1)C(=O)N[C@@H](CC(C)C)C(=O)N[C@@H](C(=O)N[C@@H](CC(C)C)C(N)=O)[C@H](C)O`: the outcome in experiment [1] and in experiment [2] was inactive.

`CC[C@H](C)[C@H](NC(=O)CNC(=O)[C@H](C)NC(=O)[C@H](C)NC(=O)[C@H](Cc1cnc[nH]1)NC(=O)[C@H](CC(N)=O)NC(=O)CNC(=O)[C@H](C)NC(=O)CNC(=O)[C@H](Cc1cnc[nH]1)NC(=O)[C@H](CC(C)C)NC(=O)[C@H](CC(C)C)NC(=O)[C@H](CCC(=O)O)NC(=O)[C@@H](N)Cc1ccc(O)cc1)C(=O)N[C@@H](CC(C)C)C(=O)N[C@H](C(=O)N[C@H](CC(C)C)C(N)=O)[C@@H](C)O`: the outcome in experiment [1] and in experiment [2] was inactive.

`CC[C@H](C)[C@H](NC(=O)CNC(=O)[C@H](C)NC(=O)[C@H](C)NC(=O)[C@H](Cc1cnc[nH]1)NC(=O)[C@H](CC(N)=O)NC(=O)CNC(=O)[C@H](CO)NC(=O)[C@H](C)NC(=O)[C@H](CCC(N)=O)NC(=O)[C@H](CC(C)C)NC(=O)[C@H](CC(C)C)NC(=O)[C@H](CCCNC(=N)N)NC(=O)[C@@H](N)CCC(N)=O)C(=O)N[C@@H](CC(C)C)C(=O)N[C@H](C(=O)N[C@@H](CCSC)C(N)=O)[C@@H](C)O` (H-QRLLQASGNHAAGILTM-NH2): the Calcium response at 10 uM relative to control in experiment [1] is below 50%. Besides, the concentration giving a half-maximal response (EC50) – broadly, the concentration needed to bring the measured effect to its halfway point – at Orexin receptor type 2 worked out at 1.04 µM.

With `CC[C@H](C)[C@H](NC(=O)CNC(=O)[C@H](C)NC(=O)[C@H](C)NC(=O)[C@H](Cc1cnc[nH]1)NC(=O)[C@H](CC(N)=O)NC(=O)CNC(=O)[C@H](C)NC(=O)CNC(=O)[C@H](Cc1cnc[nH]1)NC(=O)[C@H](CC(C)C)NC(=O)[C@H](CC(C)C)NC(=O)[C@H](CCC(=O)O)NC(=O)[C@@H](N)Cc1ccc(O)cc1)C(=O)N[C@H](CC(C)C)C(=O)N[C@H](C(=O)N[C@@H](CC(C)C)C(N)=O)[C@@H](C)O`, the result in experiment [1] was inactive. Besides, the Percent activation at 10 uM in experiment [2] is below 50%.

For `CC[C@H](C)[C@H](NC(=O)CNC(=O)[C@H](C)NC(=O)[C@H](C)NC(=O)[C@H](Cc1cnc[nH]1)NC(=O)[C@H](CC(N)=O)NC(=O)CNC(=O)[C@H](C)NC(=O)CNC(=O)[C@H](Cc1cnc[nH]1)NC(=O)[C@H](CC(C)C)NC(=O)[C@H](CC(C)C)NC(=O)[C@H](CCC(=O)O)NC(=O)[C@@H](N)Cc1ccc(O)cc1)C(=O)N[C@@H](CC(C)C)C(=O)N[C@@H](C)C(=O)N[C@@H](CC(C)C)C(N)=O` (H-YELLHGAGNHAAGILAL-NH2), the Calcium response at 10 uM relative to control in experiment [1] is below 50%. Further, the Percent activation at 10 uM in experiment [2] was below 50%.

In the case of `CC[C@H](C)[C@H](NC(=O)CNC(=O)[C@H](C)NC(=O)[C@H](C)NC(=O)[C@H](Cc1cnc[nH]1)NC(=O)[C@H](CC(N)=O)NC(=O)CNC(=O)[C@H](C)NC(=O)CNC(=O)[C@H](Cc1cnc[nH]1)NC(=O)[C@H](CC(C)C)NC(=O)[C@H](CC(C)C)NC(=O)[C@H](CCC(=O)O)NC(=O)[C@@H](N)Cc1ccc(O)cc1)C(=O)N[C@@H](C)C(=O)N[C@H](C(=O)N[C@@H](CC(C)C)C(N)=O)[C@@H](C)O` (H-YELLHGAGNHAAGIATL-NH2), the outcome in experiment [1] and in experiment [2] was inactive.

As for `CC[C@H](C)[C@H](NC(=O)CNC(=O)[C@H](C)NC(=O)[C@H](C)NC(=O)[C@H](Cc1cnc[nH]1)NC(=O)[C@H](CC(N)=O)NC(=O)CNC(=O)[C@H](C)NC(=O)CNC(=O)[C@@H](N)Cc1cnc[nH]1)C(=O)N[C@@H](CC(C)C)C(=O)N[C@H](C(=O)N[C@@H](CC(C)C)C(N)=O)[C@@H](C)O` (H-HGAGNHAAGILTL-NH2), in experiment [1], the Calcium response at 10 uM relative to control was below 50%.

As for `CC[C@H](C)[C@H](NC(=O)[C@H](C)NC(=O)[C@H](C)NC(=O)[C@H](C)NC(=O)[C@H](Cc1cnc[nH]1)NC(=O)[C@H](CC(N)=O)NC(=O)CNC(=O)[C@H](C)NC(=O)CNC(=O)[C@H](Cc1cnc[nH]1)NC(=O)[C@H](CC(C)C)NC(=O)[C@H](CC(C)C)NC(=O)[C@H](CCC(=O)O)NC(=O)[C@@H](N)Cc1ccc(O)cc1)C(=O)N[C@@H](CC(C)C)C(=O)N[C@H](C(=O)N[C@@H](CC(C)C)C(N)=O)[C@@H](C)O` (H-YELLHGAGNHAAAILTL-NH2), the Calcium response at 10 uM relative to control in experiment [1] was below 50%. Moreover, the Percent activation at 10 uM in experiment [2] is below 50%.

Regarding `CC[C@H](C)[C@H](NC(=O)CNC(=O)[C@H](C)NC(=O)[C@H](C)NC(=O)[C@H](Cc1cnc[nH]1)NC(=O)[C@@H](CC(N)=O)NC(=O)CNC(=O)[C@H](C)NC(=O)CNC(=O)[C@H](Cc1cnc[nH]1)NC(=O)[C@H](CC(C)C)NC(=O)[C@H](CC(C)C)NC(=O)[C@H](CCC(=O)O)NC(=O)[C@@H](N)Cc1ccc(O)cc1)C(=O)N[C@@H](CC(C)C)C(=O)N[C@H](C(=O)N[C@@H](CC(C)C)C(N)=O)[C@@H](C)O`, the result in experiment [1] was inactive. For the same compound, in experiment [2], the Percent activation at 10 uM is below 50%.

Turning to `CC[C@H](C)[C@H](NC(=O)CNC(=O)[C@H](C)NC(=O)[C@H](C)NC(=O)[C@H](Cc1cnc[nH]1)NC(=O)[C@H](CC(N)=O)NC(=O)CNC(=O)[C@@H](C)NC(=O)CNC(=O)[C@H](Cc1cnc[nH]1)NC(=O)[C@H](CC(C)C)NC(=O)[C@H](CC(C)C)NC(=O)[C@H](CCC(=O)O)NC(=O)[C@@H](N)Cc1ccc(O)cc1)C(=O)N[C@@H](CC(C)C)C(=O)N[C@H](C(=O)N[C@@H](CC(C)C)C(N)=O)[C@@H](C)O`, the half-maximal effective concentration (EC50) at Orexin receptor type 2 turned out to be 1.92 µM; in experiment [3], 3.07 µM. Besides, the Ratio EC50 in the experiment filed under Homo sapiens was determined as 0.6.
